Dynein transport: dynein cargo transport inhibition | 3617.4 mouse cells, GR-EGFP nuclear translocation imaging; test concentration mostly 20 µM; stimulated with dexamethasone, 1 µM; hits give low values | z-score, hits read low | actives 0.47% (n = 220,000);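 active = plate z-score of nuclear minus cytoplasmic receptor signal below a set negative limit, without overly bright fluorescence or cell loss, cut at about -3.5 in these data, passing the limit was not always enough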;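 also: z-score of nuclear minus cytoplasmic ring GR-EGFP intensity difference per well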
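Also added: dexamethasone, 1.0 µM final. Medium: tet-free, stripped-serum medium. Detection: fixed, Hoechst-stained cells imaged at 10x for EGFP. Read-out: nuclear-to-cytoplasmic GR-EGFP distribution per well. Times: induction 48 h, compound 1 h, agonist 30 min.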
UPR CHOP act: activators of apoptotic arm of unfolded protein response (CHOP) | CHO-CHOP luciferase reporter, UPR activation, luminescence; percent of tunicamycin response over DMSO baseline | activation, % at 10 µM | actives 0.34% (n = 330,000);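 active = at 10 µM dose, activation of 40% or more, normalized to positive control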;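 also: 100% = tunicamycin at 10 µg/mL and 0% = DMSO alone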
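Assay system: CHO-CHOP cells, stable luciferase reporter of PERK-eIF2a-CHOP signalling / Buffer or medium: F12 plus 10% serum / Compound dosing: one dose, 10 µM in 0.5% DMSO / Times: 6 h compound treatment, 37 °C / Technique: luciferase luminescence / Read-out: % reporter activation, DMSO baseline versus tunicamycin full activation / Benchmarks: tunicamycin and DMSO controls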
MDM2 E3 inh: inhibitors of human Mdm2 E3 ubiquitin ligase. Q00987. cell-based MDM2 ubiquitination luciferase reporter, 2 h; 0 = plate control, 100 = twice control, blank-subtracted. signal enhancement, % at 5 µM. actives 0.11% (n = 210,000). AID 1230;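 active = signal enhancement of 30% or more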;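 also: luminescence tracks abundance of the self-degrading MDM2-luciferase fusion protein; higher signal means inhibition of MDM2 E3 ligase activity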
Target sequence (Q00987 whole entry, looked up, the tested form may be a part): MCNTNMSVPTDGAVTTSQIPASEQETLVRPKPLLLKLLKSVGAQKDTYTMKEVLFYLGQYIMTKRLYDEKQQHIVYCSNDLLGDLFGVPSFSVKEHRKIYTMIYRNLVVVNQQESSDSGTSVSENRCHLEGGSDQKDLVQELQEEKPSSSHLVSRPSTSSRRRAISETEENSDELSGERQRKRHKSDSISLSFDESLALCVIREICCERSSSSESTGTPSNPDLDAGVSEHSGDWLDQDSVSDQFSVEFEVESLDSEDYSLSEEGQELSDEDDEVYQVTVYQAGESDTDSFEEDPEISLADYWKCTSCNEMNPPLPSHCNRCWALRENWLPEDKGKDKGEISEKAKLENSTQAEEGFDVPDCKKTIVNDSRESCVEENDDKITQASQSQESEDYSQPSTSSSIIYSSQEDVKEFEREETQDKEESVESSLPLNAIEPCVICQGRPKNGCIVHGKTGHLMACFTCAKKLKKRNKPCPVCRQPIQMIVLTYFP
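Assay system: mammalian cells stably expressing self-ubiquitinating, self-degrading MDM2 E3–luciferase fusion. Quantity: 2000 cells in each well. Medium: DMEM culture medium. Compound dosing: single-point 5 µM. Timing: cell settling 4 h, compound treatment 2 h, both 37 °C. Technique: luciferase luminescence. Read-out basis: percent signal gain over controls, blank-subtracted. Benchmarks: plate controls and plate blanks.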
B2AR ag: activates human beta-2 adrenergic receptor causing internalization. Am2.2-beta2AR cells, FAP receptor internalization, flow cytometry. actives 0.43% (n = 340,000). P07550. response, % (concentration not given with the values);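 active = response above a set limit, near 3 SD of response in nonfluorescent compounds, cut at about 42% in these data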
Mdm2 MdmX PPI: disrupts the human Mdm2-MdmX interaction; O15151+Q00987; SaOS-2 split-luciferase Mdm2/MdmX complementation, luminescence; inhibition, % at 8 µM; actives 3% (n = 330,000);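 active = inhibition of at least 50% at 8 µM in the primary screen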
UPR XBP1 act: activators of adaptive arm of unfolded protein response (XBP1) | CHO-XBP1 luciferase reporter, IRE1-XBP1 UPR activation, luminescence; percent of tunicamycin response, DMSO as zero | activation, % at 20 µM | actives 0.33% (n = 330,000) | AID 463104;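 active = versus positive control, 20 µM dose yields 30% or more activation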;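 also: 100% = tunicamycin at 10 µg/mL and 0% = DMSO only wells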
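Signal: luciferase luminescence; Assay system: CHO-XBP1 luciferase reporter cells; Amount: one thousand reporter cells per well; Dosing: 20 µM single concentration, DMSO 1%; Benchmarks: high control tunicamycin 10 µg/mL final, low control DMSO vehicle only; Schedule: 6 h compound exposure at 37 °C, 5% CO2; Evaluation: percent activation relative to tunicamycin reference.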
Mdm2-MdmX conf: confirmation of human Mdm2/MdmX interaction inhibitors; shares compounds with Mdm2 MdmX PPI; Mdm2-MdmX binding, luminescent assay; inhibition, % at 8 µM; actives 55% (n = 10,000); AID 489028; in the data active = inhibition above about 40%
Full FLuc ctr: inhibits full-length luciferase, flagging false Mdm2/MdmX hits; actives 77% (n = 6,200); shares compounds with Mdm2 MdmX PPI; SaOS-2 full-length luciferase counterscreen, luminescence; inhibition, % at 8 µM;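 active = mean inhibition at 8 µM reaching about 37%, which flags the compound as non-specific, limit read from the data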;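 also: p53-null SaOS-2 cells with luciferase driven by a doxycycline-inducible promoter; compound on cells about two nights before reading with doxycycline added after day one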
Starred values were filed as active, the others as inactive; x = no result given; + = active, no number; ! = not active in a repeat. Hits are enriched below; roughly 3.7% of the tested compounds scored in any of these assays.

SMILES	Dynein transport	UPR CHOP act	MDM2 E3 inh	B2AR ag	Mdm2 MdmX PPI	UPR XBP1 act	Mdm2-MdmX conf	Full FLuc ctr
Cc1ccc(C)c(NC(=O)Cn2nnc(-c3ccc(N4CCOCC4)cc3)n2)c1	0.28	1	-3	1	83*	-1	38	83*
O=C(Nc1ccc2c(c1)CCCN2C(=O)c1ccccc1)c1ccccc1Br	x	0	x	4	79*	2	46*	77*
COc1cc(C2=NOC(C(=O)NCc3ccco3)C2)cc(OC)c1OC (centres undefined)	0.097	1	-14	2	64*	2	57*	73*
CCN1/C(=C/C=C/c2oc3ccc(-c4ccccc4)cc3[n+]2CC)Oc2ccc(-c3ccccc3)cc21	-7	-10	-13	x	97*	-8	92*	1
Cc1cc(Nc2ccccc2Cl)nc(-c2ccccc2O)n1	x	-1	x	6	12	-6	x	x
CS(=O)(=O)c1ccc2nc(NC(=O)Nc3ccc(Cl)cc3)sc2c1	-0.58	6	-12	7	50*	2	23	x
Cc1ccc(/C=C/C(O)=C2/C(=O)N(C)C3(C)CC2c2ccccc2O3)cc1 (centres undefined)	-1.5	-1	15	16	83*	0	42*	30
Cc1c(C(=O)N2CCC(C)CC2)oc2ccc3c(c12)C(O)CC1(CCCCC1)O3 (centres undefined)	x	0	x	-6	76*	15	23	x
Cc1ccc(C)c(S(=O)(=O)N2CCN(C(=O)CCC(=O)c3cc(C)sc3C)CC2)c1	x	1	x	14	25	-6	x	x
O=C(CN1CSCC1=O)N1CCN(S(=O)(=O)c2ccc(Cl)cc2)CC1	x	0	x	0	21	2	x	x
COc1ccc(-c2cnc(N)nc2-c2ccc(OC)cc2O)cc1	-0.32	-1	-17	-5	58*	-3	18	x
CC(O)C(NS(=O)(=O)c1ccc(Cl)cc1)C(=O)OCC(=O)c1ccc2c(c1)NC(=O)CO2 (centres undefined)	x	x	x	8	x	x	x	x
COc1cc(OC)c2c(-c3ccccc3)cc(=O)oc2c1C(CCN1CCCCC1)c1ccc2c(c1)OCO2 (centres undefined)	1	10	5	22	99*	13	30	x
CC(C)CC1NC(=O)N(CC(=O)Nc2ccc(-c3ccccc3)cc2)C1=O (centres undefined)	x	7	x	6	5	-1	x	x
O=c1cc(Nc2ccc3c(c2)OCCO3)[nH]c(=O)n1C1CCCCC1	0.97	5	x	-4	55*	1	53*	58*
O=C(Nc1cccc2c1CCCC2)c1cc([N+](=O)[O-])ccc1Cl	-0.0095	0	-7	-3	62*	-5	21	x
CCC(=O)NC(c1cc(Cl)c2ccccc2c1O)C(C)C (centres undefined)	x	-1	x	-3	-2	-1	x	x
Cc1ccc(NC(=O)CN2C(=O)c3ccccc3S2(=O)=O)c(C)c1	x	0	x	-5	16	-3	x	x
COc1ccc(CCn2c(-c3ccc(OC)cc3)nc3c(c(=O)c4ccccc4n3C)c2=O)cc1	0.41	2	-2	-3	16	14	x	x
CC1(c2ccccc2)CC(C)(C)N(C(N)=O)c2ccccc21 (centres undefined)	x	1	x	40	4	-2	x	x
COc1cc(C(=O)Nc2ccc(Cl)c([N+](=O)[O-])c2)cc(OC)c1OC	-0.28	5	13	5	57*	1	5	x
CN(C)S(=O)(=O)c1ccc(C(=O)NN2C(=O)NC3(CCCCC3)C2=O)cc1	x	1	x	-4	10	-2	x	x
C/C=C1\COC(C(=O)NCc2ccccc2)(C(F)(F)F)C=C1C=C1CCCCC1 (centres undefined)	x	-1	x	4	21	-4	x	x
O=C(Nc1ccncc1)Nc1ccc(Cl)cc1	x	5	x	9	5	3	x	x
Cc1c(C(=O)N2CCN(Cc3ccc4c(c3)OCO4)CC2)sc2ncnc(N3CCN(c4ccccc4F)CC3)c12	x	2	x	18	63*	3	23	x
SMILES	Dynein transport	UPR CHOP act	MDM2 E3 inh	B2AR ag	Mdm2 MdmX PPI	UPR XBP1 act	Mdm2-MdmX conf	Full FLuc ctr
COc1cccc(CN(C)C(=O)c2cc(-c3cccs3)nc3ccccc23)c1	x	1	x	9	58*	0	43*	61*
O=C(C[C@H]1C/C=C\CCCCC(=O)OC[C@H]2CCCN2C1=O)N[C@H](CO)Cc1ccccc1	x	2	x	2	-11	0	x	x
Cc1ccc(-c2[nH]c3cc(C(N)=O)ccc3c(=O)c2O)cc1	-0.53	1	8	10	34	3	x	x
CN(C)CCN(C(=O)C1=COCCO1)c1nc2ccc(F)cc2s1	x	-3	x	6	-20	-5	x	x
CC(C)(C)OC(=O)C[C@H]1C/C=C\C[C@H](CC(=O)N(CCO)Cc2ccccc2)C(=O)N[C@H](C(C)(C)C)COC1=O	x	-1	x	-2	9	0	x	x
Cc1cc(/C=C2/C(=O)NN(c3ccccc3)C2=O)c(C)n1-c1cccc(O)c1	-1.1	-3	-51	-13	73*	-2	72*	122*
COc1ccc(CN2CCN(CCc3ccccc3)C(CCO)C2)cc1Cn1cncn1 (centres undefined)	0.53	-1	-2	-4	1	2	x	x
COc1ccc(CN2CCN(C(=O)c3cc(-c4cccnc4)nc4ccc(Cl)cc34)CC2)c(OC)c1OC	-0.2	1	-35	10	51*	3	49*	73*
O=[N+]([O-])c1cccnc1N1CCC(c2cc(-c3ccc(Cl)cc3)n[nH]2)CC1	0.079	2	-15	14	54*	0	1	x
Cc1ccc2c(=O)n3c(nc2c1)C(CC(C)C)NC(=O)c1ccc(Cl)cc1-3 (centres undefined)	x	-1	x	x	-3	0	x	x
Cc1cccc(C(=O)NC(C(=O)Nc2nc(-c3ccccn3)cs2)C(C)C)c1 (centres undefined)	1.8	-1	-18	-1	74*	-2	57*	31
CCN(Cc1ccccc1)S(=O)(=O)c1ccc(C(=O)N(CCCN(C)C)c2nc3cc4c(cc3s2)OCO4)cc1	x	2	x	21	73*	0	16	x
O=C(C[n+]1cccc(NC(=O)c2ccccc2)c1)c1cccc([N+](=O)[O-])c1	-1.6	2	9	-1	-13	-1	x	x
Cc1cccc2cc(C#N)c(SCCN3CCCCC3)nc12	-1.5	0	x	x	0	-1	x	x
Cc1cc(C(=O)CN2C(=O)NC(C)(c3ccccc3)C2=O)c(C)n1CC1CCCO1 (centres undefined)	1.1	3	-12	1	12	1	x	x
